# From ChEMBL document CHEMBL3616423, “Design and synthesis of novel hydroxyanthraquinone nitrogen mustard derivatives as potential anticancer agents via a bioisostere approach” (Eur J Med Chem, 2015)
# System: MCF7
# Assay: Ratio of chlorambucil IC50 to compound IC50 for human MCF7 cells assessed as cell viability after 5 days by cell viability analyzer
# Format: functional
# Conditions: not given
# Outline: (§1)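 Cells grown in DMEM with 10% FBS, 4 mM glutamine, 1 mM sodium pyruvate, penicillin/streptomycin and amphotericin at 37 °C under 5% CO2. They were seeded at 20,000 per well and exposed to test agents or chlorambucil at 5 doses (0.01–10 μM) for 5 days, with DMSO as vehicle. Viable cells were counted by analyzer and expressed as % of vehicle. IC50s for both agents came from dose-response curves over three independent experiments.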
row,Compound,Ratio IC50
1,O=C1c2ccccc2C(=O)c2c(O)c(C(c3ccc(F)cc3)N(CCCl)CCCl)cc(O)c21 (stereo not given),100

# System: MDA-MB-231
# Assay: Ratio of chlorambucil IC50 to compound IC50 for human MDA-MB-231 cells assessed as cell viability after 5 days by cell viability analyzer
# Format: functional
# Conditions: not given
# Outline: as §1
row,Compound,Ratio IC50
1,O=C1c2ccccc2C(=O)c2c(O)c(C(c3ccccc3F)N(CCCl)CCCl)cc(O)c21 (stereo not given),900

# System: MDA-MB-231
# Assay: Cytotoxicity against human MDA-MB-231 cells assessed as cell viability after 5 days by cell viability analyzer
# Format: functional, cell-based
# Conditions: MDA-MB-231, 120 h
# Outline: (§2)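 Cells were grown in DMEM with 10% FBS, 4 mM glutamine, 1 mM sodium pyruvate, penicillin/streptomycin and amphotericin at 37 °C under 5% CO2, then seeded at 20,000 per well. They were exposed to five doses from 0.01 to 10 μM for 5 days, with DMSO vehicle as control. Viable cells were counted, and % viability was calculated as treated/vehicle. IC50 was taken from dose-response curves over three independent experiments.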
row,Compound,IC50
1,CC(c1cc(O)c2c(c1O)C(=O)c1ccccc1C2=O)N(CCCl)CCCl (stereo not given),1000 nM
2,O=C1c2ccccc2C(=O)c2c(O)c(CN(CCCl)CCCl)cc(O)c21,211 nM
3,CCC(c1cc(O)c2c(c1O)C(=O)c1ccccc1C2=O)N(CCCl)CCCl (stereo not given),84.5 nM
4,CCCC(c1cc(O)c2c(c1O)C(=O)c1ccccc1C2=O)N(CCCl)CCCl (stereo not given),61.9 nM
5,CC(C)C(c1cc(O)c2c(c1O)C(=O)c1ccccc1C2=O)N(CCCl)CCCl (stereo not given),77.6 nM
6,CC(C)CC(c1cc(O)c2c(c1O)C(=O)c1ccccc1C2=O)N(CCCl)CCCl (stereo not given),14.6 nM
7,O=C1c2ccccc2C(=O)c2c(O)c(C(Cc3ccccc3)N(CCCl)CCCl)cc(O)c21 (stereo not given),51.1 nM
8,O=C1c2ccccc2C(=O)c2c(O)c(C(c3ccccc3)N(CCCl)CCCl)cc(O)c21 (stereo not given),137 nM
9,O=C1c2ccccc2C(=O)c2c(O)c(C(c3ccccc3F)N(CCCl)CCCl)cc(O)c21 (stereo not given),0.59 nM
10,O=C1c2ccccc2C(=O)c2c(O)c(C(c3cccc(F)c3)N(CCCl)CCCl)cc(O)c21 (stereo not given),59.6 nM
11,O=C1c2ccccc2C(=O)c2c(O)c(C(c3ccc(F)cc3)N(CCCl)CCCl)cc(O)c21 (stereo not given),80.7 nM
12,O=C1c2ccccc2C(=O)c2c(O)c(C(c3ccc(Cl)cc3)N(CCCl)CCCl)cc(O)c21 (stereo not given),48 nM
13,O=C1c2ccccc2C(=O)c2c(O)c(C(c3ccc(Br)cc3)N(CCCl)CCCl)cc(O)c21 (stereo not given),299 nM
14,COc1ccccc1C(c1cc(O)c2c(c1O)C(=O)c1ccccc1C2=O)N(CCCl)CCCl (stereo not given),2.13 nM
15,COc1cccc(C(c2cc(O)c3c(c2O)C(=O)c2ccccc2C3=O)N(CCCl)CCCl)c1 (stereo not given),91.2 nM
16,COc1ccc(C(c2cc(O)c3c(c2O)C(=O)c2ccccc2C3=O)N(CCCl)CCCl)cc1 (stereo not given),12.9 nM
17,Cc1ccc(C(c2cc(O)c3c(c2O)C(=O)c2ccccc2C3=O)N(CCCl)CCCl)cc1 (stereo not given),22.5 nM
18,Cc1ccc(C(c2cc(O)c3c(c2O)C(=O)c2ccccc2C3=O)N(CCCl)CCCl)cc1C (stereo not given),389 nM
19,O=C1c2cccc(O)c2C(=O)c2c1ccc(C(c1ccccc1)N(CCCl)CCCl)c2O (stereo not given),316 nM
20,COc1cc(C(c2ccccc2)N(CCCl)CCCl)c(O)c2c1C(=O)c1ccccc1C2=O (stereo not given),278 nM
21,O=C(O)CCCc1ccc(N(CCCl)CCCl)cc1 [CHLORAMBUCIL],520 nM

# System: HeLa
# Assay: Ratio of chlorambucil IC50 to compound IC50 for human HeLa cells assessed as cell viability after 5 days by cell viability analyzer
# Format: functional
# Conditions: not given
# Outline: as §1
row,Compound,Ratio IC50
1,Cc1ccc(C(c2cc(O)c3c(c2O)C(=O)c2ccccc2C3=O)N(CCCl)CCCl)cc1 (stereo not given),10

# System: HeLa
# Assay: Cytotoxicity against human HeLa cells assessed as cell viability after 5 days by cell viability analyzer
# Format: functional, cell-based
# Conditions: 120 h
# Outline: as §2
row,Compound,IC50
1,CC(c1cc(O)c2c(c1O)C(=O)c1ccccc1C2=O)N(CCCl)CCCl (stereo not given),154 nM
2,O=C1c2ccccc2C(=O)c2c(O)c(CN(CCCl)CCCl)cc(O)c21,139 nM
3,CCC(c1cc(O)c2c(c1O)C(=O)c1ccccc1C2=O)N(CCCl)CCCl (stereo not given),105 nM
4,CCCC(c1cc(O)c2c(c1O)C(=O)c1ccccc1C2=O)N(CCCl)CCCl (stereo not given),152 nM
5,CC(C)C(c1cc(O)c2c(c1O)C(=O)c1ccccc1C2=O)N(CCCl)CCCl (stereo not given),217 nM
6,CC(C)CC(c1cc(O)c2c(c1O)C(=O)c1ccccc1C2=O)N(CCCl)CCCl (stereo not given),392 nM
7,O=C1c2ccccc2C(=O)c2c(O)c(C(Cc3ccccc3)N(CCCl)CCCl)cc(O)c21 (stereo not given),665 nM
8,O=C1c2ccccc2C(=O)c2c(O)c(C(c3ccccc3)N(CCCl)CCCl)cc(O)c21 (stereo not given),339 nM
9,O=C1c2ccccc2C(=O)c2c(O)c(C(c3ccccc3F)N(CCCl)CCCl)cc(O)c21 (stereo not given),615 nM
10,O=C1c2ccccc2C(=O)c2c(O)c(C(c3cccc(F)c3)N(CCCl)CCCl)cc(O)c21 (stereo not given),166 nM
11,O=C1c2ccccc2C(=O)c2c(O)c(C(c3ccc(F)cc3)N(CCCl)CCCl)cc(O)c21 (stereo not given),249 nM
12,O=C1c2ccccc2C(=O)c2c(O)c(C(c3ccc(Cl)cc3)N(CCCl)CCCl)cc(O)c21 (stereo not given),185 nM
13,O=C1c2ccccc2C(=O)c2c(O)c(C(c3ccc(Br)cc3)N(CCCl)CCCl)cc(O)c21 (stereo not given),262 nM
14,COc1ccccc1C(c1cc(O)c2c(c1O)C(=O)c1ccccc1C2=O)N(CCCl)CCCl (stereo not given),210 nM
15,COc1cccc(C(c2cc(O)c3c(c2O)C(=O)c2ccccc2C3=O)N(CCCl)CCCl)c1 (stereo not given),210 nM
16,COc1ccc(C(c2cc(O)c3c(c2O)C(=O)c2ccccc2C3=O)N(CCCl)CCCl)cc1 (stereo not given),457 nM
17,Cc1ccc(C(c2cc(O)c3c(c2O)C(=O)c2ccccc2C3=O)N(CCCl)CCCl)cc1 (stereo not given),93.8 nM
18,Cc1ccc(C(c2cc(O)c3c(c2O)C(=O)c2ccccc2C3=O)N(CCCl)CCCl)cc1C (stereo not given),234 nM
19,O=C1c2cccc(O)c2C(=O)c2c1ccc(C(c1ccccc1)N(CCCl)CCCl)c2O (stereo not given),308 nM
20,COc1cc(C(c2ccccc2)N(CCCl)CCCl)c(O)c2c1C(=O)c1ccccc1C2=O (stereo not given),480 nM
21,O=C(O)CCCc1ccc(N(CCCl)CCCl)cc1 [CHLORAMBUCIL],943 nM

# System: MCF10
# Assay: Cytotoxicity against human MCF10 cells at 1 to 10 uM
# Format: cell-based
# Conditions: mcf10, 10 µM
row,Compound,Activity
1,CC(C)C(c1cc(O)c2c(c1O)C(=O)c1ccccc1C2=O)N(CCCl)CCCl (stereo not given),Toxic
2,O=C1c2ccccc2C(=O)c2c(O)c(C(c3ccccc3)N(CCCl)CCCl)cc(O)c21 (stereo not given),Toxic
3,O=C1c2ccccc2C(=O)c2c(O)c(C(c3ccccc3F)N(CCCl)CCCl)cc(O)c21 (stereo not given),Toxic
4,O=C1c2ccccc2C(=O)c2c(O)c(C(c3cccc(F)c3)N(CCCl)CCCl)cc(O)c21 (stereo not given),Toxic
5,O=C1c2ccccc2C(=O)c2c(O)c(C(c3ccc(F)cc3)N(CCCl)CCCl)cc(O)c21 (stereo not given),Toxic
6,COc1ccccc1C(c1cc(O)c2c(c1O)C(=O)c1ccccc1C2=O)N(CCCl)CCCl (stereo not given),Toxic
7,COc1cccc(C(c2cc(O)c3c(c2O)C(=O)c2ccccc2C3=O)N(CCCl)CCCl)c1 (stereo not given),Toxic
8,COc1ccc(C(c2cc(O)c3c(c2O)C(=O)c2ccccc2C3=O)N(CCCl)CCCl)cc1 (stereo not given),Toxic
9,Cc1ccc(C(c2cc(O)c3c(c2O)C(=O)c2ccccc2C3=O)N(CCCl)CCCl)cc1C (stereo not given),Toxic
10,COc1cc(C(c2ccccc2)N(CCCl)CCCl)c(O)c2c1C(=O)c1ccccc1C2=O (stereo not given),Toxic
